Screening data from PubChem.
Calb FLC: affects C. albicans growth with fluconazole; 0.57% of 300,000 active; AID 1979; growth inhibition, % (concentration not given with the values); C. albicans CaCi-2 (fluconazole-resistant clinical isolate) + fluconazole, Alamar Blue growth, 48 h;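 active means growth inhibition above about 58% in most replicates, limit read from the data, passing the limit was not always enough; inconclusive means exactly half the replicates above a set limit; inactive means most replicates below a set limit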;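 further: all wells also contain fluconazole at 8 µg/ml as a sub-toxic cotreatment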
CSC inhib: blocks cancer stem cells; 1.1% of 300,000 active; inhibition, % at 7.5 µM; AID 2717; cancer stem cell-like cells viability, luminescence; in the data active means inhibition above about 75%; inconclusive means no clear call, values can overlap the other calls; tested in HMLE shEcad cells
T cruzi repl: T. cruzi replication inhibition. T. cruzi beta-gal in NIH3T3, luminescence, 90 h. inhibition, % (no concentration beside the values). 1.4% of 300,000 active;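 active means mean inhibition across valid replicates above about 55%, limit read from the data; inconclusive means mean below that limit but half or more replicates reach it; inactive means mean below it, under half of replicates reach it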;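 further: signal also drops with host cell toxicity which is not excluded here; higher percent means less beta-gal luminescence so fewer parasites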
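compound dosing = single 50 nL compound addition per well in DMSO | material = NIH/3T3 host cells with β-galactosidase reporter T. cruzi | input = 5,000 host fibroblasts per well | timing = ≥90 h infection period, 3 h prior cell attachment | read-out basis = percent inhibition of parasite-derived β-gal signal | detection = GalScreen β-gal luminescence, detergent lysis, 60 min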
SKKanGAS inh: inhibitors of SKKanGAS S. pyogenes growth in kanamycin (SK-promoter or general growth effect) | BacTiter-Glo, 6 h | inhibition, % at 7.5 µM | 1.3% of 300,000 active;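 active means mean replicate score, as percent of positive control median, at least 50; inconclusive means mean below 50 but one replicate at or above 50; inactive means mean and every replicate below 50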;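 further: strain carries kanamycin resistance gene driven by streptokinase promoter and grows in 40 µg/ml kanamycin; loss of luminescence reflects streptokinase promoter inhibition or plain growth inhibition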
Beta apoptosis: blocks beta cell apoptosis; INS-1E cytokine-induced death, ATP luminescence, 48 h; percent of positive-control rescue, neutral wells zero; protection from apoptosis, % (concentration not given with the values); 0.8% of 300,000 active; AID 435005;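 active means Every replicate reaches about 75%, or at least half do and their mean reaches it too, limit read from the data; inconclusive means At least half of replicates reach the limit but their mean does not; inactive means Under half of replicates reach the limit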;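 further: higher means more ATP so stronger rescue from cytokine killing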
Mdm2-MdmX inh: inhibitors of human Mdm2/MdmX interaction | SaOS-2 split-luciferase Mdm2/MdmX complementation, luminescence | inhibition, % at 8 µM | 3% of 330,000 active | AID 485346;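 active means inhibition of at least 50% at 8 µM in the primary screen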
Target sequence (O15151 whole entry, looked up): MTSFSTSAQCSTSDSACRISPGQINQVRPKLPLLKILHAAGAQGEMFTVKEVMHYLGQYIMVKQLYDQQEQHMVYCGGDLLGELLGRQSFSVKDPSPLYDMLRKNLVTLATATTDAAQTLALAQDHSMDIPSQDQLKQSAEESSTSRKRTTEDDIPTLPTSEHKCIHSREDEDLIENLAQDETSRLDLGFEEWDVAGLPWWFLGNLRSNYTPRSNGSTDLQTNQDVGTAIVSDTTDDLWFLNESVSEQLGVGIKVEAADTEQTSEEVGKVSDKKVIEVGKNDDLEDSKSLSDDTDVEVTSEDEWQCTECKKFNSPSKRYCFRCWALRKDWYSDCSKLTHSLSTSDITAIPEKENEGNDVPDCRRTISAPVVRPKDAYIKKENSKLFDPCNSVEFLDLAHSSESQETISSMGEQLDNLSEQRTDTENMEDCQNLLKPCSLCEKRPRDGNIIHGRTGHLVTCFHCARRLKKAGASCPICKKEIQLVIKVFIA
Target sequence (Q00987 whole entry, looked up): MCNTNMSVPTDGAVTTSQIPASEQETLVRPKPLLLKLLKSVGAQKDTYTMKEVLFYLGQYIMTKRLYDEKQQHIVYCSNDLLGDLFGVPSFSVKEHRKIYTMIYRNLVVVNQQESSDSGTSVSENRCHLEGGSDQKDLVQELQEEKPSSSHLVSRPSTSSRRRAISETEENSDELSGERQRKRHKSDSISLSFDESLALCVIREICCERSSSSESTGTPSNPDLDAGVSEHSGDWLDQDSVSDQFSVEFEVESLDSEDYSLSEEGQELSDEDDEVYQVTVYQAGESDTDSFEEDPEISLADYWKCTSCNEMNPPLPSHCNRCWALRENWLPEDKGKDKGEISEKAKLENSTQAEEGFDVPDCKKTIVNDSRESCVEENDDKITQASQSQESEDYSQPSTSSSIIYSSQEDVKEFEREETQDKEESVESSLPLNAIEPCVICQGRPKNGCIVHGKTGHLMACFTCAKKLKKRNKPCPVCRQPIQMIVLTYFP
Numbers stand for hits; 0 = inactive; ? = inconclusive; - = no result shown. Shown are actives, neighbours in structure and some others; about 5.7% of the full set was active somewhere.

SMILES	Calb FLC	CSC inhib	T cruzi repl	SKKanGAS inh	Beta apoptosis	Mdm2-MdmX inh
CC(C)Cc1nnc(NC(=O)c2cccc(S(=O)(=O)N3CCN(C)CC3)c2)s1	0	0	60	0	0	0
O=C(CNS(=O)(=O)c1ccc(Br)cc1)N1CCN(Cc2ccccc2)CC1	0	0	0	0	-	0
CN=c1scc(-c2ccccc2F)n1/N=C(\C)c1cccnc1	0	0	55	0	0	0
Cc1ccc2c(C)c(C(=O)Nc3ccc(S(=O)(=O)Nc4onc(C)c4C)cc3)oc2c1	0	0	0	65.0	-	0
CC(Oc1ccc(Cl)cc1Cl)C(=O)NC(=S)N1CCc2ccccc21 (stereo unspecified)	0	0	0	104	0	0
CCCc1cc(=O)[nH]c2nnc(SCC(=O)NCc3ccc4c(c3)OCO4)n12	0	0	0	0	0	0
CCC(=O)Nc1nc2ccc([N+](=O)[O-])cc2s1	0	-	62.5	0	0	0
O=C(Cn1ncc(Cl)c(Cl)c1=O)NCC1CCCCC1	-	99.7	-	-	0	-
Cc1ccc(C(=O)OC2OC(=O)C(Cl)=C2N2CCOCC2)cc1 (stereo unspecified)	0	0	0	75	0	0
Cc1ccccc1Oc1cc(-n2ncc(Cl)c(Cl)c2=O)ncn1	-	108	-	-	99	-
O=C(/C=C/c1ccc2c(c1)OCO2)NCCSCc1c(Cl)cccc1Cl	0	98	0	0	0	0
COc1ccc(NC(C)=O)cc1NS(=O)(=O)c1ccc2c(c1)OCCO2	-	0	-	-	0	0
Cc1ccc(N2CCN(S(=O)(=O)c3ccc4oc(=O)ccc4c3)CC2)c(C)c1	0	-	0	0	0	0
Cc1cc(C(=O)N/N=C/c2ccc(-c3ccccc3Cl)o2)n[nH]1	0	0	62	0	0	0
Cc1ccc(S(=O)(=O)c2c(C)cc(C)nc2Cl)c(C)c1	0	0	59.1	0	0	0
Cc1cccc(C(=O)Oc2ccccc2/C=N/NC(=O)c2ccc(NC(=O)C(C)(C)C)cc2)c1	0	0	0	0	0	0
COCc1cc(C)nc(SCC(=O)Nc2cccc(C)c2C)c1C#N	0	0	0	0	0	0
CCOC(=O)[C@@H]1[C@H]2COc3ccccc3[C@@H]2N2C(=O)N(c3ccc(Cl)cc3)C(=O)[C@]12C	0	0	0	0	0	0
O=C(N/N=C/c1ccccn1)c1cc(C2CC2)nc2ccccc12	0	0	0	0	0	0
CCCOc1cccc(CN2CCCCC2c2cccnc2)c1 (stereo unspecified)	0	0	55	0	0	0
CC(NC(=O)CN1CCN(CC(=O)Nc2ccccc2Cl)CC1)c1ccc(Br)cc1 (stereo unspecified)	-	-	-	-	-	0
CC(=O)[C@H]1CC[C@H]2[C@@H]3CCC4=CC(=O)CC[C@]4(C)[C@H]3CC[C@]12C	0	0	0	0	0	0
Cc1ccc(N=Nc2c(O)ccc3n[nH]nc23)cc1	0	0	0	0	99	-
CCN1c2ccccc2NC2N=C(OC)C(c3ccccc3)C21 (stereo unspecified)	0	0	0	0	110.7	0
O=c1cc(-c2ccc(O)c(O)c2)oc2c1ccc1ccccc12	-	0	-	-	0	0
SMILES	Calb FLC	CSC inhib	T cruzi repl	SKKanGAS inh	Beta apoptosis	Mdm2-MdmX inh
CCn1ncc(Br)c1C(=O)Nc1ccc(-c2ccno2)cc1	0	-	0	0	-	0
Cc1ccc(S(=O)(=O)/N=C2/NC(=O)/C(=C/c3ccc(Br)o3)S2)cc1	0	-	0	0	-	0
Cc1cc(N2CCN(C)CC2)nc2ccc(NC(=S)N3CCN(c4ccc(Cl)cc4)CC3)cc12	0	109	61	0	0	0
CSc1ccc(S(=O)(=O)N2CCC(C(=O)NCc3ccccn3)CC2)cc1	0	0	?	0	0	0
Cc1ccc(/C=N/NC(=O)c2ccc3c(c2)OCCO3)s1	0	91.9	0	0	0	0
O=C(NNC(=O)c1cc(-c2ccc(Cl)c(Cl)c2)nc2ccccc12)Nc1ccccc1	0	92.2	0	75.9	0	0
CCN1C(=O)c2ccc(C(=O)NCc3ccco3)cc2C1=O	0	0	0	0	-	0
Cc1ccccc1Nc1c(-c2ccccn2)nc2c(C)cccn12	0	0	0	81	96	0
Cc1cc(C)c(S(=O)(=O)c2ccccc2C)c(Cl)n1	0	0	54.8	0	0	0
COc1cc(/C=C/C(=O)c2ccc3c(c2)OCO3)cc(Cl)c1O	0	113.1	0	0	0	0
COc1ccc2[nH]c3c(c2c1)CCN1C(=O)N([C@@H](C)C(=O)NC2CCN(Cc4ccccc4)CC2)C(=O)[C@]31C	0	0	64.0	0	-	0
O=S(=O)(Nc1cc(Sc2cccc3cccnc23)c(O)c2ccccc12)c1ccc(F)cc1	0	119.5	0	87.4	101.9	-
COc1ccc(-n2c(O)c(/C=N/NS(=O)(=O)c3cccc([N+](=O)[O-])c3)c3ccccc3c2=O)cc1OC	0	0	61.8	0	0	0
O=C(COc1cc(F)ccc1[N+](=O)[O-])NCCN1C(=O)CSC1=O	-	0	-	-	0	0
Cc1sc(NC(=O)c2ccco2)c(CN2CCN(Cc3ccccc3)CC2)c1C	0	0	59	0	0	0
CC(C)C[C@H](NC(=O)c1nc[nH]c1C(=O)NC1CCN(C(=O)OC(C)(C)C)CC1)C(=O)OCc1ccccc1	0	0	0	72.6	0	0
NS(=O)(=O)c1ccc(NC(=S)NCc2ccc3c(c2)OCO3)cc1	0	0	0	0	0	0
N#Cc1cc(-c2ccccc2)cnc1Sc1ccc(Cl)cc1	0	0	0	0	0	0
CN(CC(=O)NCc1ccc(F)cc1)S(=O)(=O)c1ccc(Br)s1	0	0	0	0	0	0
CCOc1ccccc1N=Nc1c(C)[nH]n(C(N)=S)c1=O	0	0	0	0	0	0
Cc1c(O)cc2n(c1=O)-c1ccc(Cl)cc1C2(C)C	109.0	-	0	0	0	0
O=C(/C=C/c1ccc(NC(=O)c2ccccc2-c2ccccc2C(=O)O)cc1)c1ccccc1	98.2	0	0	0	0	0
CCn1nc(C(=O)Nc2nc(-c3ccccn3)cs2)c2ccccc2c1=O	-	-	-	-	0	0
